Results published in ChEMBL document CHEMBL3108769, “Development of 1,8-naphthalimides as clathrin inhibitors” (J Med Chem, 2014).
Activity calls are given as the source filed them. The rule behind the calls is not given here.

Assays:
U2OS = test: Inhibition of clathrin in human U2OS cells assessed as texas red-Tf endocytosis incubated 30 mins prior to texas red-Tf addition measured after 8 mins; type: cell-based
How it was run: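 U2OS cells preincubated 30 min with inhibitor (1 to 300 μM) or vehicle, then 4 μg/mL Tf-A594 added for 8 min at 37 °C. Uptake quantified by automated imaging and analysis, ~1200 cells per point. IC50 fitted; reported as mean ±95% CI from three wells.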

[1] = Inhibition of phosphotidylserine-stimulated sheep brain dynamin 1 GTPase activity assessed as inhibition of phosphate release from GTP after 30 mins by malachite green reagent method; design: species or system Ovis aries
How it was run: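 Native dynamin I purified from sheep brain (peripheral membrane fraction, GST-Amph2-SH3-sepharose affinity). Dynamin (20 nM) stimulated by 4 μg/mL sonicated phosphatidylserine with compound for 30 min at 37 °C. Buffer: 5 mM Tris-HCl pH 7.4, 10 mM NaCl, 2 mM Mg2+, 1 μg/mL leupeptin, 0.1 mM PMSF, 0.3 mM GTP. Phosphate release read by malachite green.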

Ovis aries [2] = species on record: Ovis aries; test: Inhibition of phosphotidylserine-stimulated sheep brain dynamin 1 GTPase activity assessed as inhibition of phosphate release from GTP at 100 uM after 30 mins by malachite green reagent method
Clathrin heavy chain 1 [3] = biological target: T1, Clathrin heavy chain 1 (Homo sapiens, UniProt Q00610); test: Inhibition of recombinant GST-tagged clathrin heavy chain (unknown origin) at 100 uM after 1 hr by ELISA
Ovis aries [4] = species on record: Ovis aries; settings: 300 uM
Clathrin heavy chain 1 [5] = biological target: T1, Clathrin heavy chain 1; test: Inhibition of recombinant GST-tagged clathrin heavy chain (unknown origin) after 1 hr by ELISA

T1 sequence (Q00610 whole entry): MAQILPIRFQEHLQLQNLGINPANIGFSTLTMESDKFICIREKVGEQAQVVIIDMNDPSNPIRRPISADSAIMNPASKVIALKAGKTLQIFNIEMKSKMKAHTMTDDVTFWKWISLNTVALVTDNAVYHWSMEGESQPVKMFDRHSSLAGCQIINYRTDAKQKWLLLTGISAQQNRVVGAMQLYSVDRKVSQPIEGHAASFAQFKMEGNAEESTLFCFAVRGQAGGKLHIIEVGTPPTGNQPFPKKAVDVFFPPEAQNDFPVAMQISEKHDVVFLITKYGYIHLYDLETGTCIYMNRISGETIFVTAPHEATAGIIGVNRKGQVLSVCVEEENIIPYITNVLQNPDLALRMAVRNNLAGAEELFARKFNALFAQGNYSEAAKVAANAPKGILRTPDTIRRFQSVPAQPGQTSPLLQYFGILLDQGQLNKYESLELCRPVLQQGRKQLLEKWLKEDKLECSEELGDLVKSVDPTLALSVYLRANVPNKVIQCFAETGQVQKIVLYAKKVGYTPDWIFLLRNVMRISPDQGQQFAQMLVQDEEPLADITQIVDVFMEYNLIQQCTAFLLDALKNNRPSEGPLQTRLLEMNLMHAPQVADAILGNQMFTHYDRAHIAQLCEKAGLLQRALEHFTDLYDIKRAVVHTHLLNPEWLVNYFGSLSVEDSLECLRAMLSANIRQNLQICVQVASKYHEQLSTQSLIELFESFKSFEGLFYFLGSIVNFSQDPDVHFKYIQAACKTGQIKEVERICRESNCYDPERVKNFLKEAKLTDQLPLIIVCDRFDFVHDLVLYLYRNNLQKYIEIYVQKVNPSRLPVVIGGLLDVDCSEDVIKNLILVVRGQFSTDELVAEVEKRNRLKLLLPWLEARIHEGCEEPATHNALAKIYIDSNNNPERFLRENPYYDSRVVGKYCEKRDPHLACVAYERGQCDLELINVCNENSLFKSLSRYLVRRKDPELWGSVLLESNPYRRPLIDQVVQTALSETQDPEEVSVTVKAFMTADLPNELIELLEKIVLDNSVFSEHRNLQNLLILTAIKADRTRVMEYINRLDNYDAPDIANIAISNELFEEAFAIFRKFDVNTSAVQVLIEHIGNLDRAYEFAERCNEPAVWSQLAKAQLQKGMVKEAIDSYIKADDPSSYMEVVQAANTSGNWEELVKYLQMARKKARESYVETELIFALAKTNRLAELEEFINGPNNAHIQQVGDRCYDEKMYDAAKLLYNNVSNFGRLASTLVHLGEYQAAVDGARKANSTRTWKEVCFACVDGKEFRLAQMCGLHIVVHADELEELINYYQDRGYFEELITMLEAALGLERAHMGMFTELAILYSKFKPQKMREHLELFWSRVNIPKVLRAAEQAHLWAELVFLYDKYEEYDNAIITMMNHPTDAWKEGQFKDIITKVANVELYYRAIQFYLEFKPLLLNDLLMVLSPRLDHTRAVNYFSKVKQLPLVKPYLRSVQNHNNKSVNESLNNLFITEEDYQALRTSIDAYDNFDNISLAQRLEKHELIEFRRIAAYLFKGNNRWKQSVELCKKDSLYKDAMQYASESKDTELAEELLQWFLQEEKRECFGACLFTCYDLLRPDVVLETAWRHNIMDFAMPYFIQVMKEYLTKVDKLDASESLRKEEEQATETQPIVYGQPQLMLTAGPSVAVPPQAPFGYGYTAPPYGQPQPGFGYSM

SMILES | inhibition (Clathrin heavy chain 1 [3]) | inhibition (U2OS) | further results
O=C1c2cccc3cc(S(=O)(=O)O)cc(c23)C(=O)N1Cc1ccc(F)cc1 | – | inactive | IC50 [1]: 306 µM
Nc1ccc(CN2C(=O)c3cccc4cc(S(=O)(=O)O)cc(c34)C2=O)cc1 | – | inactive | inhibition (Ovis aries [2]): inactive
Nc1cccc(CN2C(=O)c3cccc4cc(S(=O)(=O)O)cc(c34)C2=O)c1 | – | inactive | IC50 [1]: 264 µM
O=C1c2cccc3cc(S(=O)(=O)O)cc(c23)C(=O)N1Cc1ccccc1 | – | inactive | inhibition (Ovis aries [4]): inactive
O=C1c2cccc3cc(S(=O)(=O)O)cc(c23)C(=O)N1Cc1ccc(Br)cc1 | – | inactive | inhibition (Ovis aries [4]): inactive
O=C1c2cccc3cc(S(=O)(=O)O)cc(c23)C(=O)N1Cc1ccc(Cl)cc1 | – | inactive | IC50 [1]: 111 µM
O=C1c2cccc3cc(S(=O)(=O)O)cc(c23)C(=O)N1Cc1ccc(O)cc1 | – | inactive | inhibition (Ovis aries [4]): inactive
Nc1ccc(CN2C(=O)c3cccc4c(S(=O)(=O)O)ccc(c34)C2=O)cc1 | inactive | – | –
CN(C)c1ccc(CN2C(=O)c3cccc4cc(S(=O)(=O)O)cc(c34)C2=O)cc1 | – | inactive | inhibition (Ovis aries [4]): inactive
CCCN1C(=O)c2cccc3c(N)c(S(=O)(=O)O)cc(c23)C1=O | – | – | IC50 (Clathrin heavy chain 1 [5]): 120 µM
Nc1ccc(N2C(=O)c3cccc4cc(S(=O)(=O)O)cc(c34)C2=O)cc1 | inactive | inactive | inhibition (Ovis aries [2]): inactive
Nc1ccccc1CN1C(=O)c2cccc3cc(S(=O)(=O)O)cc(c23)C1=O | – | inactive | IC50 [1]: 108 µM
O=C(O)c1ccc(CN2C(=O)c3cccc4cc(S(=O)(=O)O)cc(c34)C2=O)cc1 | – | inactive | IC50 [1]: 185 µM
Nc1ccc(CN2C(=O)c3cc([N+](=O)[O-])cc4cc([N+](=O)[O-])cc(c34)C2=O)cc1 | inactive | – | –
COc1ccc(CN2C(=O)c3cccc4cc(S(=O)(=O)O)cc(c34)C2=O)cc1 | – | inactive | inhibition (Ovis aries [4]): inactive
Cc1ccc(CN2C(=O)c3cccc4cc(S(=O)(=O)O)cc(c34)C2=O)cc1 | – | inactive | inhibition (Ovis aries [4]): inactive
O=C1c2cccc3cc(S(=O)(=O)O)cc(c23)C(=O)N1Cc1ccc([N+](=O)[O-])cc1 | inactive | inactive | IC50 [1]: 49 µM

Continued, in another order:

inhibition (Clathrin heavy chain 1 [3]) | SMILES | inhibition (U2OS) | further results
inactive | Nc1ccc(CN2C(=O)c3cccc4cccc(c34)C2=O)cc1 | – | –
inactive | Nc1ccc(CN2C(=O)c3cccc4cc(N)cc(c34)C2=O)cc1 | – | –
inactive | Nc1ccc(CN2C(=O)c3cccc4cc(Br)cc(c34)C2=O)cc1 | – | –
inactive | Nc1ccc(CN2C(=O)c3cccc4cc([N+](=O)[O-])cc(c34)C2=O)cc1 | – | –
inactive | Nc1ccc(CN2C(=O)c3cccc4c(N)ccc(c34)C2=O)cc1 | – | –
inactive | Nc1ccc(CN2C(=O)c3cccc4c([N+](=O)[O-])ccc(c34)C2=O)cc1 | – | –
inactive | Nc1ccc(CN2C(=O)c3cccc4c(Cl)ccc(c34)C2=O)cc1 | – | –
inactive | Nc1ccc(CN2C(=O)c3cccc4c(Br)ccc(c34)C2=O)cc1 | – | –
inactive | Nc1ccc(CN2C(=O)c3cccc4cc(O)cc(c34)C2=O)cc1 | – | –
inactive | COc1cc2c3c(cccc3c1)C(=O)N(Cc1ccc(N)cc1)C2=O | – | –
